Experimental data taken from ChEMBL document CHEMBL3856250, “Discovery of 6-Fluoro-5-(R)-(3-(S)-(8-fluoro-1-methyl-2,4-dioxo-1,2-dihydroquinazolin-3(4H)-yl)-2-methylphenyl)-2-(S)-(2-hydroxypropan-2-yl)-2,3,4,9-tetrahydro-1H-carbazole-8-carboxamide (BMS-986142): A Reversible Inhibitor of Bruton's Tyrosine Kinase (BTK) Conformationally Constrained by Two …” (J Med Chem, 2016).
≈ marks a conversion by molar mass, not a printed value.

Tests used:
Cytochrome P450 2D6 = Cytochrome P450 2D6 (Homo sapiens, UniProt P10635); experiment: Inhibition of CYP2D6 (unknown origin); format: ADME
[1] = target: T1, Tyrosine-protein kinase BTK (Homo sapiens, UniProt Q06187); experiment: Inhibition of BTK in human Ramos-B cells assessed as suppression of BCR/anti-IgM-stimulated Ca2+ flux after 1 hr incubation in dark by FLIPR1 assay
[2] = target: T1, Tyrosine-protein kinase BTK; experiment: Inhibition of BTK in human PBM cells assessed as suppression of FCRgammaR/immune complex-stimulated TNFalpha production; format: cell-based
[3] = Oral bioavailability in mouse at 3 mg/kg; format: ADME, organism-based; conditions: in vivo
[4] = Oral bioavailability in dog at 2 mg/kg; format: ADME, organism-based, Canis lupus familiaris; conditions: in vivo
[5] = Clearance in rat at 2 mg/kg, iv; format: ADME, organism-based; conditions: in vivo
[6] = Clearance in dog at 1 mg/kg, iv; format: ADME, organism-based, Canis lupus familiaris; conditions: in vivo
[7] = target: T1, Tyrosine-protein kinase BTK; experiment: Inhibition of BTK in human peripheral B cells assessed as suppression of CD40/CD40L-stimulated CD69 surface expression; format: cell-based
[8] = MRT in mouse at 3 mg/kg, iv; format: ADME, organism-based; conditions: in vivo
[9] = target: Voltage-gated inwardly rectifying potassium channel KCNH2 (Homo sapiens, UniProt Q12809); experiment: Inhibition of human ERG by patch clamp assay
[10] = Half life in dog at 1 mg/kg, iv; format: ADME, organism-based, Canis lupus familiaris; conditions: in vivo
[11] = Solubility of the compound in fasted state stimulated intestinal fluid; format: ADME; conditions: fasted state simulated intestinal fluid (FaSSIF)
[12] = AUC in mouse at 10 mg/kg; format: ADME, organism-based; conditions: in vivo
[13] = Half life in mouse at 3 mg/kg, iv; format: ADME, organism-based; conditions: in vivo
[14] = target: Proto-oncogene tyrosine-protein kinase Src (Homo sapiens, UniProt P12931); experiment: Inhibition of SRC (unknown origin)
Cytochrome P450 2C19 = Cytochrome P450 2C19 (Homo sapiens, UniProt P33261); experiment: Inhibition of CYP2C19 (unknown origin); format: ADME
[15] = Volume of distribution at steady state in rat at 2 mg/kg, iv; format: ADME, organism-based; conditions: in vivo, read-out: Vdss
[16] = Tmax in cynomolgus monkey at 4 mg/kg, po; format: ADME, organism-based, Macaca fascicularis; conditions: in vivo
[17] = AUC in mouse at 6 mg/kg, po; format: ADME, organism-based; conditions: in vivo
[18] = Cmax in mouse at 10 mg/kg, iv or po; format: ADME, organism-based; conditions: in vivo
[19] = Permeability of the compound at pH 7.4 by PAMPA assay; format: ADME; conditions: read-out: permeability
[20] = Cmax in rat at 5 mg/kg, po; format: ADME, organism-based; set-up: dose 5 mg/kg, route oral; conditions: in vivo
[21] = Distribution coefficient, log D of the compound at pH 7.0 by HPLC method; format: physicochemical; conditions: octanol/water
[22] = Aqueous solubility of the compound; format: physicochemical; conditions: aqueous medium
[23] = Oral bioavailability in cynomolgus monkey at 4 mg/kg; format: ADME, organism-based, Macaca fascicularis; conditions: in vivo
[24] = target: T1, Tyrosine-protein kinase BTK; experiment: Inhibition of BTK in human whole blood assessed as suppression of BCR/anti-IgM/IgG-stimulated CD69 surface expression after 18 hrs with agitation by FITC-staining based FACS analysis; format: tissue-based
[25] = Volume of distribution at steady state in cynomolgus monkey at 2 mg/kg, iv; format: ADME, organism-based, Macaca fascicularis; conditions: in vivo, read-out: Vdss
[26] = Cmax in cynomolgus monkey at 4 mg/kg, po; format: ADME, organism-based, Macaca fascicularis; set-up: dose 4 mg/kg, route oral; conditions: in vivo
[27] = Cmax in mouse at 6 mg/kg, po; format: ADME, organism-based; set-up: dose 6 mg/kg, route oral; conditions: in vivo
[28] = Protein binding in monkey plasma; format: ADME, cell-free, Macaca mulatta; conditions: rhesus monkey, read-out: PPB (converted)
[29] = AUC in dog at 2 mg/kg, po; format: ADME, organism-based, Canis lupus familiaris; conditions: in vivo
[30] = target: T2, Tyrosine-protein kinase ITK/TSK (Homo sapiens, UniProt Q08881); experiment: Inhibition of ITK in human peripheral T cells assessed as suppression of TCR/anti-CD3-stimulated protein catalyzed PLCgamma1 phosphorylation; format: cell-based, T-cell
T2 sequence (Q08881 whole entry): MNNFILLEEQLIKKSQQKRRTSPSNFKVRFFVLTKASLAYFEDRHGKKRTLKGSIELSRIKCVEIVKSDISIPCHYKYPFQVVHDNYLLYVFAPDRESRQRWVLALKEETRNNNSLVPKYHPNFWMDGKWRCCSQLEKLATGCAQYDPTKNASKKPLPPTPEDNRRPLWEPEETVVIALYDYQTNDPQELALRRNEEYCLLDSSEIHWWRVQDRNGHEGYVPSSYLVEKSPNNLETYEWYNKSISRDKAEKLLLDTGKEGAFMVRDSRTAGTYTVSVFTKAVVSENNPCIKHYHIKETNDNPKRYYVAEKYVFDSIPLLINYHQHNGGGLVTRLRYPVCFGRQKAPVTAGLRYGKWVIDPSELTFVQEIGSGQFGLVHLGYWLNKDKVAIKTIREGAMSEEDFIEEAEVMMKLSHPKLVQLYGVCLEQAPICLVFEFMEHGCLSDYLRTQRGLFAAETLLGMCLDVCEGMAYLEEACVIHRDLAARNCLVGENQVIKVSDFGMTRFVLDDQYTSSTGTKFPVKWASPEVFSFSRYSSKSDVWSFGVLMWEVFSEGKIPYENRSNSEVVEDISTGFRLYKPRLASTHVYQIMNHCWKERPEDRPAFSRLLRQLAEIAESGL

Cytochrome P450 2C9 = Cytochrome P450 2C9 (Homo sapiens, UniProt P11712); experiment: Inhibition of CYP2C9 (unknown origin); format: ADME
[31] = Half life in cynomolgus monkey at 2 mg/kg, iv; format: ADME, organism-based, Macaca fascicularis; conditions: in vivo
[32] = MRT in dog at 1 mg/kg, iv; format: ADME, organism-based, Canis lupus familiaris; conditions: in vivo
[33] = target: Tyrosine-protein kinase BTK (Mus musculus, UniProt P35991); experiment: Inhibition of BTK in mouse whole blood assessed as suppression of BCR/anti-IgM/IgG-stimulated CD69 surface expression after 18 hrs with agitation by FITC-staining based FACS analysis; format: tissue-based
Outline: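 Mouse whole blood was incubated with compound and stimulated with F(ab′)2 goat anti-mouse IgG+IgM (100 μg/mL) in the same way as the human assay (18 h, 37 °C, agitation). B cells were gated by APC anti-CD19, and CD69 was quantified as FITC MFI by FACS.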

[34] = Protein binding in dog plasma; format: ADME, cell-free, Canis lupus familiaris; conditions: read-out: PPB (converted)
[35] = Volume of distribution at steady state in dog at 1 mg/kg, iv; format: ADME, organism-based, Canis lupus familiaris; conditions: in vivo, read-out: Vdss
[36] = Protein binding in human serum; format: ADME; conditions: read-out: PPB (converted)
Cytochrome P450 3A4 = Cytochrome P450 3A4 (Homo sapiens, UniProt P08684); experiment: Inhibition of CYP3A4 (unknown origin); format: ADME
[37] = AUC in rat at 5 mg/kg, po; format: ADME, organism-based; conditions: in vivo
[38] = Clearance in cynomolgus monkey at 2 mg/kg, iv; format: ADME, organism-based, Macaca fascicularis; conditions: in vivo
[39] = MRT in cynomolgus monkey at 2 mg/kg, iv; format: ADME, organism-based, Macaca fascicularis; conditions: in vivo
[40] = target: T1, Tyrosine-protein kinase BTK; experiment: Inhibition of BTK in human whole blood basophils assessed as suppression of FceRI/anti-IgE-stimulated CD63 surface expression; format: tissue-based
[41] = Bioavailability in mouse at 10 mg/kg; format: ADME, organism-based; conditions: in vivo
Mus musculus = experiment: Antiathritis activity in anticollagen antibody-induced arthritis BALB/c mouse model assessed as reduction in LPS-induced paw swelling at 20 mg/kg, po qd followed by LPS addition on day 3 measured after 11 days relative to control; format: functional; set-up: scale not given: the % may be the effect or the level left

T1 sequence (Q06187 whole entry): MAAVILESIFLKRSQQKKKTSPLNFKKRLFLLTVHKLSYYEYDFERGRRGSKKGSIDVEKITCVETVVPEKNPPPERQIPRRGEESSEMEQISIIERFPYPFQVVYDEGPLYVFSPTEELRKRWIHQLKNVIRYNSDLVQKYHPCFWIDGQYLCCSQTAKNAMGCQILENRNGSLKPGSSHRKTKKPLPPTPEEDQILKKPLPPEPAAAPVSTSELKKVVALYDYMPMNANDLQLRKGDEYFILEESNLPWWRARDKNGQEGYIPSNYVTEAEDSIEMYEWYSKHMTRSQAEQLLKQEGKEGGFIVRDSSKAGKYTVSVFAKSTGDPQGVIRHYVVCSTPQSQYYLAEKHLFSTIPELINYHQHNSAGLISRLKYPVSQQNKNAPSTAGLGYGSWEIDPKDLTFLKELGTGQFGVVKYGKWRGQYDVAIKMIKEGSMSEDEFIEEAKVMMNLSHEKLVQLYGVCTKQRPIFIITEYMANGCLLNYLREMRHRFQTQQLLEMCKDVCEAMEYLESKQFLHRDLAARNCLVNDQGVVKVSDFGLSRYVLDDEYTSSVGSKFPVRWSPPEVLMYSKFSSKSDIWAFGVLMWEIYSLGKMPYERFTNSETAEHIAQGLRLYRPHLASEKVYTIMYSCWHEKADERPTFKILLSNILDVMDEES
Proto-oncogene tyrosine-protein kinase Src, sequence (P12931 2-536 limits assumed): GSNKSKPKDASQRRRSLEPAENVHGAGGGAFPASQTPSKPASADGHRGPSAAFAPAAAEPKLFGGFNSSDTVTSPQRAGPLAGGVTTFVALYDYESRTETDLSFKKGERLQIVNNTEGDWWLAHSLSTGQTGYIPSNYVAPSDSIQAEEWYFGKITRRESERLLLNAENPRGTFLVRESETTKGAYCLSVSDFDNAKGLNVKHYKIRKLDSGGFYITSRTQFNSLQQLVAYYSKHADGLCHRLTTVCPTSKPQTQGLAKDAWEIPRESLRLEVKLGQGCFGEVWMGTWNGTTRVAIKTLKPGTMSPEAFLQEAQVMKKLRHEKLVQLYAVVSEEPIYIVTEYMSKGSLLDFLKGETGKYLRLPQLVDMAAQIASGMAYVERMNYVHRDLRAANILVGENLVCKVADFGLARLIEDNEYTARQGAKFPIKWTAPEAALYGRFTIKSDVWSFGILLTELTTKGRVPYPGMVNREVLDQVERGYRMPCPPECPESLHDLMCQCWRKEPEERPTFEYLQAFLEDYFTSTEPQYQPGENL
Cytochrome P450 3A4, sequence (P08684 whole entry): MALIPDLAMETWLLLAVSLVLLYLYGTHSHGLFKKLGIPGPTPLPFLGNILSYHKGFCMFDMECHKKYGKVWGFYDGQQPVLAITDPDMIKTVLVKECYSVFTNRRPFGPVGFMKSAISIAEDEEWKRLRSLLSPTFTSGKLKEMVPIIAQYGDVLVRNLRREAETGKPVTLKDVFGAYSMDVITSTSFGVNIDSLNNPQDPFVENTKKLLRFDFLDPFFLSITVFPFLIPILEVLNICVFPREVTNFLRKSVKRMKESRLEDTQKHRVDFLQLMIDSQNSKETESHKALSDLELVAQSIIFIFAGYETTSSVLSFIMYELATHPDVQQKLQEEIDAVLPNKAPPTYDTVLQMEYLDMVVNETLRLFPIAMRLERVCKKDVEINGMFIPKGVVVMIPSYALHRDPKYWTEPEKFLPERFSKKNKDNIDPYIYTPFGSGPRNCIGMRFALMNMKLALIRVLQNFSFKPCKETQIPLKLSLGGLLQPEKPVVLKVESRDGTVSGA
Voltage-gated inwardly rectifying potassium channel KCNH2, sequence (Q12809 whole entry): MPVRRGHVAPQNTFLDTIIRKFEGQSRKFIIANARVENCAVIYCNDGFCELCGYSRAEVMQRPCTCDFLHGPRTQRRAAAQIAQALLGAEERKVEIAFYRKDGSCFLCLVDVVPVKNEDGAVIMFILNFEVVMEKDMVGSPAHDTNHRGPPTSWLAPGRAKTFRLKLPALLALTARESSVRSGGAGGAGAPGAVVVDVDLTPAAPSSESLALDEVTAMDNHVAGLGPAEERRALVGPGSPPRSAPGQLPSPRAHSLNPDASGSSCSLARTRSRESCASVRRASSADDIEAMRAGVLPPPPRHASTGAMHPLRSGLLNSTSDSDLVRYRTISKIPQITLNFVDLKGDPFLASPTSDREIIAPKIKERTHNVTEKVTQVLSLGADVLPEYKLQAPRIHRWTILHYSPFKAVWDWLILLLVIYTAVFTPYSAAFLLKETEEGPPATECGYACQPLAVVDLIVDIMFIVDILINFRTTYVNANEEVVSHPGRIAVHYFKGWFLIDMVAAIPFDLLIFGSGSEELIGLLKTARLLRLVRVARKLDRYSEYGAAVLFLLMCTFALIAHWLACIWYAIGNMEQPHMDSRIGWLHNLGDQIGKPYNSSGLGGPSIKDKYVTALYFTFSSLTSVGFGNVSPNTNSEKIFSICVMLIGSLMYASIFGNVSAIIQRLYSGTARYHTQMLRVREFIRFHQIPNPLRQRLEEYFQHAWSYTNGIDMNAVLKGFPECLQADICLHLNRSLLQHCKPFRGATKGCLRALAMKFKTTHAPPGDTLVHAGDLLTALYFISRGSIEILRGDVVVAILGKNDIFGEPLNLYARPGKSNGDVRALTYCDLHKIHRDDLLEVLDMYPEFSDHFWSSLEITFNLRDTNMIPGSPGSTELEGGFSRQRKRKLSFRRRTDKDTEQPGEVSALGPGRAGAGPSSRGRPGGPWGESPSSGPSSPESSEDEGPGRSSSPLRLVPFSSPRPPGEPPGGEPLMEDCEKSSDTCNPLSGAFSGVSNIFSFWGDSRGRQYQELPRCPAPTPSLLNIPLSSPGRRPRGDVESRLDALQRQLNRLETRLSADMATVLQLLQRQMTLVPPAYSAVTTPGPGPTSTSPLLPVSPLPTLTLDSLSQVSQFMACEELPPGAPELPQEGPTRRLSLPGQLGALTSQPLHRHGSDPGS
Cytochrome P450 2C19, sequence (P33261 whole entry): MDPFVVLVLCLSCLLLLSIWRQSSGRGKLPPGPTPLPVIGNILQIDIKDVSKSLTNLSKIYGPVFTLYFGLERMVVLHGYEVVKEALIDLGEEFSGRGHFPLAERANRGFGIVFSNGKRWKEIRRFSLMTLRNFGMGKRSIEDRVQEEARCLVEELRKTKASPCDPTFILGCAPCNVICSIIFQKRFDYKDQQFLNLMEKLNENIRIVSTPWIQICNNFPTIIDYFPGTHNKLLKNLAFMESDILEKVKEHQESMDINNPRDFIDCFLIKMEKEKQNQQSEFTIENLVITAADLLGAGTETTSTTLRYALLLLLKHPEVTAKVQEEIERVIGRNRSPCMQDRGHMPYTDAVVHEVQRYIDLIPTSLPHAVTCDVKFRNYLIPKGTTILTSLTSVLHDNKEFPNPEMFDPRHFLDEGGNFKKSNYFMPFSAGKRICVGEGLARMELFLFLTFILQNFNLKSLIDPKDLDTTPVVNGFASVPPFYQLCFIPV
Tyrosine-protein kinase BTK (Mus musculus, UniProt P35991), sequence (P35991 whole entry): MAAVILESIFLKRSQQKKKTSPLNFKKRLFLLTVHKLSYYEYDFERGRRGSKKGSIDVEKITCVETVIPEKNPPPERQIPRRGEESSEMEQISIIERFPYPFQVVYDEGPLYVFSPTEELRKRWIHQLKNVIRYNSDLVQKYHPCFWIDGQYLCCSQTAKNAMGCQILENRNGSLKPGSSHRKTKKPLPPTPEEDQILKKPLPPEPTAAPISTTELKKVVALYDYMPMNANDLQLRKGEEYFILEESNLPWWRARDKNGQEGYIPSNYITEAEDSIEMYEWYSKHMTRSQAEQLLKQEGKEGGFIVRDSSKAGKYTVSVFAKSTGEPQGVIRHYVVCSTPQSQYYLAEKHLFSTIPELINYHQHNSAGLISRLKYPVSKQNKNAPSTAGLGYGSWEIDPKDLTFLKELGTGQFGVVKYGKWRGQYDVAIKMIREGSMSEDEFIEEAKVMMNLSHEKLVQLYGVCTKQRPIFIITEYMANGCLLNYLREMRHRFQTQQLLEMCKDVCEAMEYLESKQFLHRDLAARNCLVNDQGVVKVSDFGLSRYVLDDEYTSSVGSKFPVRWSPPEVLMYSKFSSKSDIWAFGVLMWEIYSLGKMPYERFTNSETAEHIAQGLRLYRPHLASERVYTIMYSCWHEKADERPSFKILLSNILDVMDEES
Cytochrome P450 2D6, sequence (P10635 whole entry): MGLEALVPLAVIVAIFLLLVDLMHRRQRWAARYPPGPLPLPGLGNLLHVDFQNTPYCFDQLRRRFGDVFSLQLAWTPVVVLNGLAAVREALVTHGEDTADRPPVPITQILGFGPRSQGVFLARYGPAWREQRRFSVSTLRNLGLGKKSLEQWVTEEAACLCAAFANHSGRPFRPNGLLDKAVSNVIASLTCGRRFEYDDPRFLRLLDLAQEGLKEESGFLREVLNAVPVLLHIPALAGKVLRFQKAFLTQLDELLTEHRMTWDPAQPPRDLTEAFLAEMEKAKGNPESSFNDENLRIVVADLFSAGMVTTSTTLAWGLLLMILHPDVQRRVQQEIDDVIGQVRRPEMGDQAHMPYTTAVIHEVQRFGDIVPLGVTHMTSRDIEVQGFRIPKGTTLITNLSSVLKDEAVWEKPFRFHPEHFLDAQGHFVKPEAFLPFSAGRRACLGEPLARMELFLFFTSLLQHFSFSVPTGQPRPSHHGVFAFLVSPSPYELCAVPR
Cytochrome P450 2C9, sequence (P11712 whole entry): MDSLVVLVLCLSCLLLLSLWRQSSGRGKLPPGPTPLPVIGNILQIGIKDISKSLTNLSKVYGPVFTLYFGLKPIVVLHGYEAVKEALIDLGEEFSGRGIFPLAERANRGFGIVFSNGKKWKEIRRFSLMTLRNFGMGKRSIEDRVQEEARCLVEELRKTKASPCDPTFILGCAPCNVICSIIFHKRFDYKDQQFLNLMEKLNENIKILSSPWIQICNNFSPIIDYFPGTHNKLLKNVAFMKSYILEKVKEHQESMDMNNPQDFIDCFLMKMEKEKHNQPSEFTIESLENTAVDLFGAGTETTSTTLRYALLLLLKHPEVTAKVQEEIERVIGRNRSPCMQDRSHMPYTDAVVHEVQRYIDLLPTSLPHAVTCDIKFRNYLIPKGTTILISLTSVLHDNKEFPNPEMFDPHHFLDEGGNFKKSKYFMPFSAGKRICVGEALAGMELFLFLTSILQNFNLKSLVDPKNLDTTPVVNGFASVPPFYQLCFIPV

Cc1c(-c2c(F)cc(C(N)=O)c3[nH]c4c(c23)CC[C@H](C(C)(C)O)C4)cccc1-n1c(=O)c2cccc(F)c2n(C)c1=O (atropisomer R) [BMS-986142]
IC50 (Cytochrome P450 2D6): > 40 µM
IC50 [1]: 0.009 µM
IC50 [2]: 0.003 µM
bioavailability [3]: 93%
bioavailability [4]: 100%
clearance [5]: 4.2 mL/min/kg
clearance [6]: 3.2 mL/min/kg
IC50 [7]: > 10 µM
MRT [8]: 4.8 h
IC50 [9]: 5.5 µM
half-life [10]: 13 h
solubility [11]: 18 µg/mL (≈ 31.4 µM)
AUC [12]: 39 µM·h
half-life [13]: 3.4 h
IC50 [14]: 1.1 µM
IC50 (Cytochrome P450 2C19): 32.2 µM
Vd [15]: 1.3 L/kg
Tmax [16]: 3.7 h
AUC [17]: 39 µM·h
Cmax [18]: 4.9 µM
Papp [19]: 72.5 ×10⁻⁶ cm/s
Cmax [20]: 2.3 µM
logD [21]: 4.06
solubility [22]: < 4 µg/mL
bioavailability [23]: 33%
IC50 [24]: 0.09 µM
Vd [25]: 3 L/kg
Cmax [26]: 0.85 µM
Cmax [27]: 4.9 µM
fraction unbound [28]: 0.012
AUC [29]: 16 µM·h
IC50 [30]: 0.41 µM
IC50 (Cytochrome P450 2C9): 17.1 µM
half-life [31]: 5.1 h
MRT [32]: 18 h
IC50 [33]: 0.14 µM
fraction unbound [34]: 0.009
Vd [35]: 3.4 L/kg
fraction unbound [36]: 0.009
IC50 (Cytochrome P450 3A4): 8.5 µM
AUC [37]: 23 µM·h
clearance [38]: 10 mL/min/kg
MRT [39]: 4.7 h
IC50 [40]: 0.089 µM
bioavailability [41]: < 4%
Activity (Mus musculus): 100%
